ChEMBL document CHEMBL4834471 (J Med Chem, 2021)
Active and inactive are the calls of the source. The rule behind the calls is not given here.

Legend:
[1] = Drug concentration in peritoneal exudate of CD-1 mouse at 30 mg/kg, po after 30 mins; format: ADME, organism-based, Peritoneal fluid; settings: read-out: Ct
How it was run: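 Oral dosing at 30 mg/kg in zymosan peritonitis; mice killed 30 min after zymosan injection. Compound concentrations measured in plasma and in peritoneal exudate.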

[2] = target: T1, Prostaglandin G/H synthase 1 (Ovis aries) (UniProt P05979); assay: Inhibition of ovine COX-1 assessed as reduction in 12-HHT formation at 10 uM using arachidonic acid as substrate preincubated for 6 mins followed by substrate addition by RPL-HPLC method
T1 sequence (whole entry): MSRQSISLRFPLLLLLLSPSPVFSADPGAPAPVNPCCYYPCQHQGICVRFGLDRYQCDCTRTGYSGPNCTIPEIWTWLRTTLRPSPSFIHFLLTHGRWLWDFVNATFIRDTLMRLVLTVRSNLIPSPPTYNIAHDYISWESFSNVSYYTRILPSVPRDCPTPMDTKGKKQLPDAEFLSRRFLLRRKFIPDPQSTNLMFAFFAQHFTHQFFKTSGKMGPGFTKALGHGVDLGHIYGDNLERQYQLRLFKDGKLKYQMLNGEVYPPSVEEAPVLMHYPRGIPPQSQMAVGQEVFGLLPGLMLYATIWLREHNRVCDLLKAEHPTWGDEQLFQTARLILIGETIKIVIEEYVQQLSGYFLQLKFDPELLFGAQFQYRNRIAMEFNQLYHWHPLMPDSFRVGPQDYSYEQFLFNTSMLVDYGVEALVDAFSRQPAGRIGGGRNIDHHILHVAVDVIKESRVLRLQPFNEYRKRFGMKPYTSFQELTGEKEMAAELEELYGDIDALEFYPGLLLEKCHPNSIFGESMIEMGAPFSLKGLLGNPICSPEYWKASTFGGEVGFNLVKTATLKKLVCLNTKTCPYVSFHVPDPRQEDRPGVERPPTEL

[3] = target: Prostaglandin G/H synthase 1 (Homo sapiens) (UniProt P23219); assay: Inhibition of COX-1 in human platelets assessed as reduction in 12-HHT formation at 10 uM using arachidonic acid as substrate preincubated for 5 mins followed by substrate addition and measured after 5 mins by RPL-HPLC method; format: tissue-based; settings: Platelet, time 10.0 min
[4] = tested on: Mus musculus; assay: Antiinflammatory activity in zymosan-induced CD-1 mouse peritonitis model assessed as reduction in LTC4 level at 10 mg/kg, ip preincubated with compound for 30 mins followed by zymosan addition and measured after 30 mins by ELISA; format: functional, organism-based; settings: time 60.0 min
How it was run: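 Compound 10 mg/kg i.p. in zymosan-induced peritonitis; mice killed 30 min after zymosan injection; exudate LTC4 measured by ELISA; statistics by two-tailed unpaired t-test of log data.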

[5] = tested on: Monocyte; assay: Cytotoxicity against human monocytes assessed as reduction in LDH release at <=1 uM after 2 to 24 hrs by CytoTox96 nonradioactive assay; format: cell-based; settings: time 2-24 hrs
How it was run: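 Monocytes at 4 × 10^5/mL in monocyte medium treated 2 or 24 h at 37 °C, 5% CO2, with 0.1% DMSO vehicle. LDH release measured by CytoTox 96 kit, with Triton X-100 (0.8%) defining maximum release.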

[6] = tested on: Mus musculus; assay: Antiinflammatory activity in zymosan-induced CD-1 mouse peritonitis model assessed as reduction in LTB4 level at 10 mg/kg, ip preincubated with compound for 30 mins followed by zymosan addition and measured after 4 hrs by ELISA; format: functional, organism-based; settings: time 270.0 min
How it was run: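 Zymosan peritonitis with compound 10 mg/kg i.p. Vascular permeability assessed at 30 min after zymosan. Exudate LTB4 (ELISA) and peritoneal immune cell infiltration assessed at 4 h. Two-tailed unpaired t-test of log data.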

[7] = target: T2, Bifunctional epoxide hydrolase 2 (Homo sapiens) (UniProt P34913); assay: Inhibition of recombinant human sEH expressed in Sf9 insect cells at 10 uM using PHOME as substrate preincubated for 10 mins followed by substrate addition and measured after 60 mins by fluorescence microplate method; settings: time 70.0 min
T2 sequence (whole entry): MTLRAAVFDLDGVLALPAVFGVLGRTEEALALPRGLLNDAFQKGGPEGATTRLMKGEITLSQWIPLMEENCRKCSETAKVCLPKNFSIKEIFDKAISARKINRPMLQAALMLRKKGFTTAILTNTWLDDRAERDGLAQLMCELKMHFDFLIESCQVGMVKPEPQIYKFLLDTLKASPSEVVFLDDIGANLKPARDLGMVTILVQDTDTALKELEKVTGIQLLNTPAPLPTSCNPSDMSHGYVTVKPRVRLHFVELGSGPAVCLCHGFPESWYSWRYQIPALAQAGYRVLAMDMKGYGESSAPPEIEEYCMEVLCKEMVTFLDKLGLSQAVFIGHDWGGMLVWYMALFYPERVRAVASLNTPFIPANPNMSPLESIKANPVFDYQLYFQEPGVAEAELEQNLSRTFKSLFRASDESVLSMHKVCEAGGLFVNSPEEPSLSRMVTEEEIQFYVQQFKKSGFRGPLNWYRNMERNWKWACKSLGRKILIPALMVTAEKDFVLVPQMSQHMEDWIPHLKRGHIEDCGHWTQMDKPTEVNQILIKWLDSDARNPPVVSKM

Chain of Prostaglandin G/H synthase 1 (Homo sapiens) (P23219 whole entry): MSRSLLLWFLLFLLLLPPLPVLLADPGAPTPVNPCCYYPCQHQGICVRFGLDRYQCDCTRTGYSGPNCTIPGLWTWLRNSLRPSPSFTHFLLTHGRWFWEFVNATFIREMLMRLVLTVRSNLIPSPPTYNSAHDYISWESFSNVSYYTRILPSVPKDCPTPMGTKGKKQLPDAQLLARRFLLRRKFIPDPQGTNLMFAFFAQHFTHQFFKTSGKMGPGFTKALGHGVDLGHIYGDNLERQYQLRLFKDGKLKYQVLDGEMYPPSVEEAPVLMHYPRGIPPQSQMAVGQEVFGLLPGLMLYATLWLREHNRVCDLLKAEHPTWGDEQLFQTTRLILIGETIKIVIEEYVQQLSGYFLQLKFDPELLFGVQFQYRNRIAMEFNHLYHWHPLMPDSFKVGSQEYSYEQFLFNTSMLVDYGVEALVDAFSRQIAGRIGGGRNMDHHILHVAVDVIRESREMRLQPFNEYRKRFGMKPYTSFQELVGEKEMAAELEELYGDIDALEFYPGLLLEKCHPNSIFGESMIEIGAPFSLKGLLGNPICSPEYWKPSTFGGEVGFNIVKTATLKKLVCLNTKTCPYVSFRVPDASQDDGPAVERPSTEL

concentration at 0.5 h [1]: 0.5 nM
inhibition [2]: inactive
inhibition [3]: inactive
inhibition [7]: inactive
Structure (SMILES): C/C(=C\CC/C(C)=C/CC[C@]1(C)CCc2c(C)c(O)c(C)c(C)c2O1)CCC=C(CO)CO
Activity [4]: Active
Activity [5]: Non-Toxic
Activity [6]: Active
